# pIC50: −log10 of the molar value.
# What was measured:
# [1] = Cytotoxicity against human Hep3B cells by MTT assay; type: functional, cell-based, Hep 3B2
# HepG2 = test: Cytotoxicity against human HepG2 cells by MTT assay; type: functional, cell-based
# RAW264.7 [2] = test: Antiinflammatory activity in mouse RAW264.7 cells assessed as residual LPS-induced iNOS protein level at 10 uM by Western blotting analysis
# RAW264.7 [3] = test: Antiinflammatory activity in mouse RAW264.7 cells assessed as inhibition of LPS-induced COX2 protein expression at 10 uM by Western blotting analysis; type: functional
# How it was run: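 RAW264.7 macrophages (ATCC) stimulated with LPS and treated at 10 μM. iNOS and COX-2 protein levels were quantified by immunoblot and expressed as % of LPS-only control cells (100%). Means ± SEM, n = 6.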
# MCF7 = test: Cytotoxicity against human MCF7 cells by MTT assay; type: functional, cell-based
# [4] = system: beta-actin protein expression; test: Toxicity in mouse RAW264.7 cells assessed as inhibition of beta-actin protein expression at 10 uM by Western blotting analysis; values are per cent of control
# MDA-MB-231 = test: Cytotoxicity against human MDA-MB-231 cells by MTT assay; type: functional, cell-based
Structure (SMILES),residual iNOS protein level at 10 µM (RAW264.7 [2]),COX-2 expression (% of LPS control) at 10 µM (RAW264.7 [3]),further results
COc1cccc2c1C(=O)c1c(O)c3c(c(O)c1C2=O)C[C@@](O)(C(=O)CO)C[C@@H]3O[C@H]1C[C@H](N)[C@H](O)[C@H](C)O1 [DOXORUBICIN],,,pIC50 [1]: 6.15
CC1=C(C)C(=O)O[C@@H]([C@@H](C)[C@H]2CC[C@H]3[C@@H]4CCC5=CC(=O)C=C[C@]5(C)[C@H]4CC[C@]23C)C1 [MINABEOLIDE 1],9.6%,18.3%,pIC50 (HepG2): 5.28; pIC50 (MCF7): 4.73
CC(=O)OC[C@]12CC[C@H]3[C@@H](CCC4=CC(=O)C=C[C@@]43C)[C@@H]1CC[C@@H]2[C@H](C)[C@H]1CC(C)=C(C)C(=O)O1 [MINABEOLIDE 2],45.7%,51.2%,
C[C@@H]([C@H]1CC[C@H]2[C@@H]3CCC4=CC(=O)C=C[C@]4(C)[C@H]3CC[C@]12C)[C@H]1CC[C@H](C)C(=O)O1 [MINABEOLIDE 4],23.2%,22.4%,
CC(=O)OC[C@]12CC[C@H]3[C@@H](CCC4=CC(=O)C=C[C@@]43C)[C@@H]1CC[C@@H]2[C@H](C)[C@H]1CC[C@H](C)C(=O)O1 [MINABEOLIDE 5],6.3%,31.3%,
CC1=C(C)C(=O)O[C@@H]([C@@H](C)[C@H]2CC[C@H]3[C@@H]4CCC5=CC(=O)C=C[C@]5(C)[C@H]4CC[C@]23C=O)C1 [PARAMINABEOLIDE A],11%,,residual activity at 10 µM [4]: 66.5%; pIC50 (HepG2): 5.10
CC(=O)OC[C@]12CC[C@H]3[C@@H](CCC4=CC(=O)C=C[C@@]43C)[C@@H]1CC[C@@H]2[C@H](C)[C@H]1C[C@H](C)[C@H](C)C(=O)O1 [PARAMINABEOLIDE B],7.3%,,pIC50 (MDA-MB-231): 4.71; pIC50 (MCF7): 4.83
CC(=O)OC[C@]12CC[C@H]3[C@@H](CCC4=CC(=O)C=C[C@@]43C)[C@@H]1CC[C@@H]2[C@H](C)[C@H](O)[C@@H]1OC(=O)[C@H](C)[C@H]1C [PARAMINABEOLIDE C],37.9%,,
C[C@H]([C@H](O)[C@@H]1OC(=O)[C@H](C)[C@@H]1C)[C@H]1CC[C@H]2[C@@H]3CCC4=CC(=O)C=C[C@]4(C)[C@H]3CC[C@]12C [PARAMINABEOLIDE D],43.3%,,

# — ChEMBL document CHEMBL1782008, “Paraminabeolides A-F, cytotoxic and anti-inflammatory marine withanolides from the soft coral Paraminabea acronocephala” (J Nat Prod, 2011)
